Assays:
[1] = molecular target: T1, 5-hydroxytryptamine receptor 6 (Homo sapiens, UniProt P50406); assay: Antagonist activity at human recombinant 5HT6 receptor expressed in HEK293 cells assessed as inhibition of serotonin-induced cAMP production; type: functional, cell-based
Procedure, shortened: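 HEK293 cells stably expressing recombinant human 5-HT6R, stimulated with serotonin. cAMP from adenylyl cyclase measured by LANCE. Compounds screened at 5 and 10 μM. IC50 determined for compounds giving more than 50% inhibition of cAMP synthesis at 5 μM.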

[2] = molecular target: T2, hERG (KCNH2) (Homo sapiens, UniProt Q12809); assay: Inhibition of human ERG at 30 uM by patch clamp assay
T2 sequence (Q12809 whole entry): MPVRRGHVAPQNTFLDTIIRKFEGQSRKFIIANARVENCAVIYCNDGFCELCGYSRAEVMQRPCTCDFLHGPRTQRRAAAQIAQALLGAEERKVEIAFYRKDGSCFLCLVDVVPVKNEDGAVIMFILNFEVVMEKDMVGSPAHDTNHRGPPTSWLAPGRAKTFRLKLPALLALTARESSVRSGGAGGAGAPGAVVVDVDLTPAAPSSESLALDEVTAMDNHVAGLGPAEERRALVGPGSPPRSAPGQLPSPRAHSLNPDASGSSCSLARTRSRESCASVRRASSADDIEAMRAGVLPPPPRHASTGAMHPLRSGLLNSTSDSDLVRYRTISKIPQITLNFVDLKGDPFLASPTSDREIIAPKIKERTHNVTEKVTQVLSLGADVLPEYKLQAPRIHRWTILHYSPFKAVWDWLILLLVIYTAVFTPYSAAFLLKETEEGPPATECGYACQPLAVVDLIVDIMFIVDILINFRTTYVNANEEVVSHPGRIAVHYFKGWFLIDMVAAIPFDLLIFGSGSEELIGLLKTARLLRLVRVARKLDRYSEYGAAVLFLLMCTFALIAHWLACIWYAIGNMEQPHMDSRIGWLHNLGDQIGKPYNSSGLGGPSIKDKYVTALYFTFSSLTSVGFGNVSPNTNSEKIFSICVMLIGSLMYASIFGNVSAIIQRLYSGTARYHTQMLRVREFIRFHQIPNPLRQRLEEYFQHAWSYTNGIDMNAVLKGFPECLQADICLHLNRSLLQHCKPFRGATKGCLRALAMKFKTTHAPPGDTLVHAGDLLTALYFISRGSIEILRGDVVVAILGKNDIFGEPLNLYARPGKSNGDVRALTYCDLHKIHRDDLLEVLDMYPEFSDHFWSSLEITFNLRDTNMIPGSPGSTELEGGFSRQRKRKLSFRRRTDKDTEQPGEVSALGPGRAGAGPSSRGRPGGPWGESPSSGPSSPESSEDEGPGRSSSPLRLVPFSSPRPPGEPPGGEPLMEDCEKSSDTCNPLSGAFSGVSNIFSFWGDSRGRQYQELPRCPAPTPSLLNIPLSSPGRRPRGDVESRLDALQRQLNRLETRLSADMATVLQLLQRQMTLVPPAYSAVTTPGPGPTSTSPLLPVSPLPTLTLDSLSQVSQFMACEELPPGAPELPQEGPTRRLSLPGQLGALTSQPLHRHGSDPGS
Procedure, shortened: (§1)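 hERG potassium channel inhibition measured by patch clamp, performed by MDS Pharma Services. Read-out is % inhibition at a single test concentration.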

[3] = molecular target: T1, 5-hydroxytryptamine receptor 6; assay: Binding affinity to human recombinant 5HT6 receptor expressed in HEK293 cells at 1 uM by radioligand displacement assay; type: cell-based
Procedure, shortened: (§2)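 Competitive radioligand binding run by MDS Pharma Services on a serotonin receptor panel. Test compound at 1 µM. Read-out is % displacement of radioligand from each receptor complex.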

[4] = molecular target: T1, 5-hydroxytryptamine receptor 6; assay: Binding affinity to human recombinant 5HT6 receptor expressed in HEK293 cells by radioligand displacement assay; type: cell-based
Procedure, shortened: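 Competitive radioligand binding at the 5-HT6 receptor, run by MDS Pharma Services as part of a serotonin receptor panel. IC50 and Ki values derived.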

[5] = molecular target: 5-hydroxytryptamine receptor 2A (Homo sapiens) (UniProt P28223); assay: Binding affinity to 5HT2A receptor at 1 uM by radioligand displacement assay; procedure, shortened: as §2
5-hydroxytryptamine receptor 2A (Homo sapiens), sequence (P28223 whole entry): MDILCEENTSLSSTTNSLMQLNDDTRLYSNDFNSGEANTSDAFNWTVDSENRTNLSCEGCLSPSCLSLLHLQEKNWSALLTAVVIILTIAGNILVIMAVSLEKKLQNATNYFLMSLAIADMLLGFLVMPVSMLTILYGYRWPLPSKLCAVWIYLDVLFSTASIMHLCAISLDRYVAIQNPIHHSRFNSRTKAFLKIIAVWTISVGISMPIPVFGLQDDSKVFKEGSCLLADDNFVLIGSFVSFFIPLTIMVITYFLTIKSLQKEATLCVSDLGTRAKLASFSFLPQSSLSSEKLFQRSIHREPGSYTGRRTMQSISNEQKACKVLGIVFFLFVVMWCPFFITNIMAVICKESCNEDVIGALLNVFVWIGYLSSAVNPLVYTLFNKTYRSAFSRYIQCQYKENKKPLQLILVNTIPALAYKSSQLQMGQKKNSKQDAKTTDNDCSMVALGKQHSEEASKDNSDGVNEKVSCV

[6] = molecular target: T3, 5-hydroxytryptamine receptor 1A (Homo sapiens) (UniProt P08908); assay: Binding affinity to 5HT1A receptor at 1 uM by radioligand displacement assay; procedure, shortened: as §2
T3 sequence (whole entry): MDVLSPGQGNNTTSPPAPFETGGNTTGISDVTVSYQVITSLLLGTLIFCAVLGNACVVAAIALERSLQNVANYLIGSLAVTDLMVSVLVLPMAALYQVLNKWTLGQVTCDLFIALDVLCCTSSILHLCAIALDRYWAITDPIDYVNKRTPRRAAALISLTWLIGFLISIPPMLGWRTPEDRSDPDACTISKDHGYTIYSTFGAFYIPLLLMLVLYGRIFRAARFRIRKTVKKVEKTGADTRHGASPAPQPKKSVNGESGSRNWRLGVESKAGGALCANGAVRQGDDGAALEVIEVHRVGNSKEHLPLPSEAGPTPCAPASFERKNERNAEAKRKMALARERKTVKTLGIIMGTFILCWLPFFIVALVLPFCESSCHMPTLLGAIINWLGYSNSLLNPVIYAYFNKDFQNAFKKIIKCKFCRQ

[7] = molecular target: T4, 5-hydroxytryptamine receptor 2C (Homo sapiens) (UniProt P28335); assay: Binding affinity to 5HT2C receptor at 1 uM by radioligand displacement assay; procedure, shortened: as §2
T4 sequence (whole entry): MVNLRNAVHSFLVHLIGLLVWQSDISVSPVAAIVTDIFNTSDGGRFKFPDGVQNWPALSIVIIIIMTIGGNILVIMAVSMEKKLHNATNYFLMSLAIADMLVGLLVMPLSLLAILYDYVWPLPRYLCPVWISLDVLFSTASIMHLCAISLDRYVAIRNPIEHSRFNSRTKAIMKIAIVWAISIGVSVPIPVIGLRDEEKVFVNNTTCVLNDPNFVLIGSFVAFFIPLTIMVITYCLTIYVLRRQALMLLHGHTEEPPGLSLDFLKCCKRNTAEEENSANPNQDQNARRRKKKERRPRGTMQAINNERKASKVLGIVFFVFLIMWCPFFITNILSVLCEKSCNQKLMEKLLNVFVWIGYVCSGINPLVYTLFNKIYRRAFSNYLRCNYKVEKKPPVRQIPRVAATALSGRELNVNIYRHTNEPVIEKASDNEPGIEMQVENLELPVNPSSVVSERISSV

[8] = molecular target: 5-hydroxytryptamine receptor 2B (Homo sapiens) (UniProt P41595); assay: Binding affinity to 5HT2B receptor at 1 uM by radioligand displacement assay; procedure, shortened: as §2
5-hydroxytryptamine receptor 2B (Homo sapiens), sequence (P41595 whole entry): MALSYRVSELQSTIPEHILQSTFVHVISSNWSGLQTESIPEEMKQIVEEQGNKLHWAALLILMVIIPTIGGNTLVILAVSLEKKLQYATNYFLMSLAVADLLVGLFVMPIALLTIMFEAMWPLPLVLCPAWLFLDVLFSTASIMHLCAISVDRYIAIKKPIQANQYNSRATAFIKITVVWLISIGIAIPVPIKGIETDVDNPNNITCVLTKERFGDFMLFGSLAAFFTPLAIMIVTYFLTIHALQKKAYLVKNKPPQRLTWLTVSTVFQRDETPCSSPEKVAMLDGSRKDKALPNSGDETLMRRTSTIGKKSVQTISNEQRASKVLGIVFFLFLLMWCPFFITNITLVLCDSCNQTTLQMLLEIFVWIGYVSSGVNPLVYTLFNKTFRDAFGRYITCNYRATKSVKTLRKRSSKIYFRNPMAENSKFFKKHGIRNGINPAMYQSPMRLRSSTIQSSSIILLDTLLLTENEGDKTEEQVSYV

[9] = molecular target: 5-hydroxytryptamine receptor 7 (Homo sapiens) (UniProt P34969); assay: Binding affinity to 5HT7 receptor at 1 uM by radioligand displacement assay; procedure, shortened: as §2
5-hydroxytryptamine receptor 7 (Homo sapiens), sequence (P34969 whole entry): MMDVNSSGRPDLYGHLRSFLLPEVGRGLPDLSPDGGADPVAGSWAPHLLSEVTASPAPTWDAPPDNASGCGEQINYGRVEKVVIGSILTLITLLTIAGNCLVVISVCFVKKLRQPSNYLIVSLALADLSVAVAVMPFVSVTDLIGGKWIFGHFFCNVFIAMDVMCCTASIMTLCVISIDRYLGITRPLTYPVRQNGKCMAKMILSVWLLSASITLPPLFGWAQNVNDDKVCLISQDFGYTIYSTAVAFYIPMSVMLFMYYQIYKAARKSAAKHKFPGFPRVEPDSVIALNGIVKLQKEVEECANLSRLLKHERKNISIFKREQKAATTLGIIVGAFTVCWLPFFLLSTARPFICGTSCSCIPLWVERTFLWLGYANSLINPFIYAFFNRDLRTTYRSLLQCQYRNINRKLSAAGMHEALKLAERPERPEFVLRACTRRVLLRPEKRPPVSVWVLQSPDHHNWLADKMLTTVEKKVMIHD

[10] = molecular target: T5, 5-hydroxytryptamine receptor 3A (Homo sapiens) (UniProt P46098); assay: Binding affinity to 5HT3 receptor at 1 uM by radioligand displacement assay; procedure, shortened: as §2
T5 sequence (whole entry): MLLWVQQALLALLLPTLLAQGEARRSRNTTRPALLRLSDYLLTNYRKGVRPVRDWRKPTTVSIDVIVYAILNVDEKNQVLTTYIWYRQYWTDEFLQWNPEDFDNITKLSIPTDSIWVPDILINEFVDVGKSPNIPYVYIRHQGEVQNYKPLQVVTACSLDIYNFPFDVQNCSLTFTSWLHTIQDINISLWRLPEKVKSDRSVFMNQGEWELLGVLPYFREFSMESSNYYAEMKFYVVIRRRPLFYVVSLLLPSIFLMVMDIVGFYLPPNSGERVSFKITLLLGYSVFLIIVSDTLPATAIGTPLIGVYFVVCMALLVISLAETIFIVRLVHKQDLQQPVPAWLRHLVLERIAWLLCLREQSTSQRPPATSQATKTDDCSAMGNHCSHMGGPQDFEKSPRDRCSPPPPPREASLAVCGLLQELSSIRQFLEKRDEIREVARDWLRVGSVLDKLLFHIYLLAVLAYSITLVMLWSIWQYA

[11] = molecular target: 5-hydroxytryptamine receptor 1B (Homo sapiens) (UniProt P28222); assay: Binding affinity to 5HT1B receptor at 1 uM by radioligand displacement assay; procedure, shortened: as §2
5-hydroxytryptamine receptor 1B (Homo sapiens), sequence (P28222 whole entry): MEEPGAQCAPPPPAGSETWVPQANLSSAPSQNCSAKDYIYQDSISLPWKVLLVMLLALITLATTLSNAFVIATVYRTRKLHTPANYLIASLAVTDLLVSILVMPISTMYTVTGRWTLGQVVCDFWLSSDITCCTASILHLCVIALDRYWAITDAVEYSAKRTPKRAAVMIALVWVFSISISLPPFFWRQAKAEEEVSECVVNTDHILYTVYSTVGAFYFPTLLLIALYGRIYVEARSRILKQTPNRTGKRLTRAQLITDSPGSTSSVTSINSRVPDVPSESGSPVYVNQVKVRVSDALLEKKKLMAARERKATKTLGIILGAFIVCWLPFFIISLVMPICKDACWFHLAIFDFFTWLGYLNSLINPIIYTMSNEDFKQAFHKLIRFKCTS

[12] = molecular target: 5-hydroxytryptamine receptor 4 (Homo sapiens) (UniProt Q13639); assay: Binding affinity to 5HT4 receptor at 1 uM by radioligand displacement assay; procedure, shortened: as §2
5-hydroxytryptamine receptor 4 (Homo sapiens), sequence (Q13639 whole entry): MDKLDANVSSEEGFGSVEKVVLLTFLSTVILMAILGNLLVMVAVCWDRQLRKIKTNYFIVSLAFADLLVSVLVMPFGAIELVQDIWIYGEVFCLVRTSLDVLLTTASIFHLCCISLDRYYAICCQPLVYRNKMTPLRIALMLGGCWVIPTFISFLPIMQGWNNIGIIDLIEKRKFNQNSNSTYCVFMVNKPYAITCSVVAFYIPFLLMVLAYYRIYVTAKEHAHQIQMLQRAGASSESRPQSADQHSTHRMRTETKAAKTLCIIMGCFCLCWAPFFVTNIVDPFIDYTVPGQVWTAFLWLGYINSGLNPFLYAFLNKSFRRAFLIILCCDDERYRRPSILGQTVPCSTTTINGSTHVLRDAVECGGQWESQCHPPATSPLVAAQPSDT

[13] = molecular target: T2, hERG (KCNH2); assay: Inhibition of human ERG at 15 uM by patch clamp assay; procedure, shortened: as §1

T1 sequence (P50406 whole entry): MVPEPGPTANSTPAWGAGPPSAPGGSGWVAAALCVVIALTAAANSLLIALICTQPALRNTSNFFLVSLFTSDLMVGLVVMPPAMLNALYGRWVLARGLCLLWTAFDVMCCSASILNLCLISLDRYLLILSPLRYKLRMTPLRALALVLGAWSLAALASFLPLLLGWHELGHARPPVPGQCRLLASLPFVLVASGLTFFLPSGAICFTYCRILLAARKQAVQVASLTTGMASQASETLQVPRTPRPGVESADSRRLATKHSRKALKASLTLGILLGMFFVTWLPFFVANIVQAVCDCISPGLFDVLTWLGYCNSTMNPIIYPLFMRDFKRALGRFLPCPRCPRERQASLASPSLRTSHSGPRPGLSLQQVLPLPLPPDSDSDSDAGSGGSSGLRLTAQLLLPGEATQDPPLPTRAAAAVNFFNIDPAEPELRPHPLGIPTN

| Compound | IC50 [1] | inhibition at 30 µM [2] | Activity [3] | IC50 [4] | Ki [4] | Activity [5] | Activity [6] | Activity [7] | Activity [8] | Activity [9] | Activity [10] | Activity [11] | Activity [12] | inhibition at 15 µM [13] |
| --- | --- | --- | --- | --- | --- | --- | --- | --- | --- | --- | --- | --- | --- | --- |
| CN(Cc1ccccc1)c1nc2c(S(=O)(=O)c3cccc(Cl)c3)nnn2c2ccsc12 | 920 nM | 20% | 106% | 7.5 nM | 3.5 nM | 50% | 9% | 15% | 46% | 6% | -3% | 3% | 41% |  |
| CN(Cc1ccccc1)c1nc2c(S(=O)(=O)c3ccccc3)nnn2c2ccsc12 | 170 nM |  | 103% | 5 nM | 2.3 nM | 15% | 2% | 2% | 12% | -2% | -7% | 1% | 33% | 20% |

— ChEMBL document CHEMBL1177669, “Synthesis and biological study of 3-(phenylsulfonyl)thieno[2,3-e][1,2,3]triazolo[1,5-a]pyrimidines as potent and selective serotonin 5-HT6 receptor antagonists” (Bioorg Med Chem, 2010)
